Screening results from PubChem.
SUMO HTRF inh: SUMOylation inhibition; HTRF SUMOylation assay, SAE1/SAE2 + UBC9, in vitro; hit rate 0.36% among 290,000; inhibition, % at 35 µM; P63279; AID 2006; in the data active means inhibition above about 50%, passing the limit was not always enough
SUMO1-SIM PPI: modulators of human SUMO1-mediated protein-protein interactions; hit rate 0.33% among 360,000; P63165; inhibition, % at 20 µM; AID 602429; SUMO1 binding to a labelled peptide, TR-FRET, 1 h; in the data active means inhibition above about 37%
Target sequence (P63165 whole entry, looked up): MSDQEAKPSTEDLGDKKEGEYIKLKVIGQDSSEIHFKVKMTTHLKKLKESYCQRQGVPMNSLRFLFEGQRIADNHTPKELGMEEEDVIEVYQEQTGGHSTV
DNMT1 inh: blocks human DNA methyltransferase DNMT1; P26358; AID 588458; inhibition (reported as % activation of signal), % at 10 µM; DNMT1 molecular beacon, Hinp1I cleavage, fluorescence; hit rate 0.83% among 360,000; in the data active means inhibition above about 50%
LMPTP inh: blocks human LMPTP phosphatase | inhibition, % at 20 µM | hit rate 0.22% among 360,000 | recombinant LMPTP-A, OMFP fluorogenic substrate, fluorescence intensity;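 active means compounds that cut the enzyme signal by at least half of the control window in the single-dose screen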;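 further: plate controls were DMSO wells with enzyme plus substrate for no effect and substrate without enzyme for full effect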
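Buffer or medium: Bis-Tris pH 6.0, DTT, detergent; Assay system: LMPTP-A enzyme; Quantity: 0.625 nM enzyme; Detection: endpoint fluorescence intensity; Times: 50 min dark incubation at room temperature; Controls: substrate-only low control, DMSO enzyme-plus-substrate high control; Doses: single 20 µM dose; Read-out: percent inhibition versus substrate-only and uninhibited controls; Reagent: 400 µM OMFP.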
STEP block: blocks human striatal-enriched tyrosine phosphatase | recombinant STEP, OMFP fluorogenic substrate, fluorescence | inhibition, % at 20 µM | hit rate 0.25% among 360,000 | AID 588621;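 active means inhibition at 20 µM, scaled per plate between control wells, above about 37%, limit read from the data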;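 further: 0% = DMSO with enzyme and substrate and 100% = substrate only without enzyme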
Target sequence (P54829 whole entry, looked up): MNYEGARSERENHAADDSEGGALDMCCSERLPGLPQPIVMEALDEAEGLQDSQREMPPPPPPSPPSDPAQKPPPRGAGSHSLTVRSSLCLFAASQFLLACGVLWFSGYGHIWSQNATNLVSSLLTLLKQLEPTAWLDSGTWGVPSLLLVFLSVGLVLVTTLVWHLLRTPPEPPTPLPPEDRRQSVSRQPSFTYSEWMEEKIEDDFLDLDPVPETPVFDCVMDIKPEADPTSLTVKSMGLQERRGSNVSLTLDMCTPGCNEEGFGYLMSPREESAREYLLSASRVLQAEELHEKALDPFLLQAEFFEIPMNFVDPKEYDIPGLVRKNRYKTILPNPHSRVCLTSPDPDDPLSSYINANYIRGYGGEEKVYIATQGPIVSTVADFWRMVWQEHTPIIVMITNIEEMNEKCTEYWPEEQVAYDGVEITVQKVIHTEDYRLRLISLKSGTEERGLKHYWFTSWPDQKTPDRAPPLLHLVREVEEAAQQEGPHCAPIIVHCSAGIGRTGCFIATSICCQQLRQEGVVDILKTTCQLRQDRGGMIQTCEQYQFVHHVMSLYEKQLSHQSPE
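medium = Bis-Tris buffer pH 6.0, 2.5 mM DTT, 0.005% Tween 20 | test system = STEP (striatal-enriched tyrosine phosphatase) enzyme, cell-free | measure = normalized % inhibition | compound dosing = 20 µM, 1% DMSO | also added = 25 µM OMFP | schedule = reaction 20 min, ambient temperature | measured by = fluorescence read at 480 nm ex / 540 nm em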
Scp1 inh: inhibitors of human Scp-1 phosphatase; inhibition, % at 20 µM; AID 493091; Q9GZU7; Recombinant Scp1, phosphopeptide, malachite green phosphate absorbance; hit rate 0.88% among 340,000;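 active means inhibition above about 50% at 20 µM, limit read from the data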;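 further: plate controls were DMSO wells with enzyme for no effect and wells lacking enzyme for full effect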
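Incubation: 45 min enzyme reaction at room temperature / System: truncated SCP-1 phosphatase (76-261aa) / Reagent: Phospho 17-mer peptide substrate / Buffer or medium: Acidic Tris acetate buffer with magnesium and detergent / Signal: absorbance at 630 nm / Doses: one concentration, 20 µM, with 1.0% DMSO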
Scp-1 conf: Scp-1 (human) inhibition, single-dose confirmed; shares compounds with Scp1 inh; recombinant SCP-1 catalytic domain, phosphate release, malachite green absorbance; inhibition, % at 20 µM; hit rate 61% among 2,500;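 further: plate controls were DMSO with enzyme for no effect and buffer wells lacking enzyme for full effect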
Scp-1 MG ctr: interferes with malachite green readout, flagging false Scp-1 hits. shares compounds with Scp1 inh. Colorimetric interference counterscreen, malachite green absorbance 630 nm. apparent inhibition (interference), % at 20 µM. 2,500 tested, under 10 active. AID 540313;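 further: compounds added after enzyme reaction finished so only phosphate colour detection is probed; plate controls were DMSO wells with completed Scp-1 reaction for no effect and substrate wells lacking enzyme for full effect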
Scp-1 Tm shift: Scp-1 (human) binding by thermal shift | shares compounds with Scp1 inh | Recombinant SCP1, Sypro Orange thermal shift Tm | thermal shift relative to vanadate control, % at 40 µM | hit rate 25% among 1,500 | AID 540329;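 active means substances whose mean melting-temperature shift, as a percentage of the reference inhibitor's shift, reaches about 5.3%, limit read from the data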;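 further: 0% = Tm of DMSO wells and 100% = Tm with sodium orthovanadate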
Starred values were filed as active, the others as inactive. Sampled rows, rich in hits. Any-hit rate of the full collection: about 1.9%.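 How the source made its calls, unless noted: active means inhibition of at least 30% at 20 µM; inactive means the rest.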

For O=[N+]([O-])c1cccn2cc(-c3ccc(Br)cc3)nc12 the results were SUMO HTRF inh 24, SUMO1-SIM PPI -21, DNMT1 inh 15, LMPTP inh 34, STEP block 56*, Scp1 inh 107*, Scp-1 conf 86*, Scp-1 MG ctr -11 and Scp-1 Tm shift 8.2*.
For CCN(CC)C(=O)COc1ccc2oc(-c3ccco3)cc(=O)c2c1 the results were SUMO HTRF inh 53*, SUMO1-SIM PPI -13, DNMT1 inh 20, LMPTP inh 3, STEP block 4, Scp1 inh 74*, Scp-1 conf 49*, Scp-1 MG ctr -4 and Scp-1 Tm shift -1.
For Cc1c(Cl)cccc1NC(=S)NCc1ccco1 the results were SUMO HTRF inh 5, SUMO1-SIM PPI 0, DNMT1 inh 1, LMPTP inh 0, STEP block -1 and Scp1 inh -11.
CCOc1ccc(CN2CCN(S(=O)(=O)c3ccc(NC(C)=O)cc3)CC2)cc1 was read as SUMO HTRF inh 0, SUMO1-SIM PPI 9, DNMT1 inh -2, LMPTP inh -1, STEP block 0 and Scp1 inh -12.
For COc1ccc(-c2cc(C(=O)NN)n(-c3ccccc3)n2)cc1 the results were SUMO HTRF inh -18, SUMO1-SIM PPI 4, DNMT1 inh -8, LMPTP inh -1, STEP block -1 and Scp1 inh 3.
FC(F)(F)c1cnc(C(c2ccccc2)c2ncn[nH]2)c(Cl)c1 (stereo not drawn) was read as SUMO HTRF inh 18, SUMO1-SIM PPI 3, DNMT1 inh 1, LMPTP inh -2, STEP block -1, Scp1 inh 98*, Scp-1 conf 2 and Scp-1 MG ctr -3.
`Cc1c(OC(=O)c2ccc([N+](=O)[O-])cc2)c2c(c[n+]1C)COC(C)(C)OC2` gave SUMO HTRF inh -4, SUMO1-SIM PPI -18, DNMT1 inh -1, LMPTP inh -3, STEP block 1, Scp1 inh 67*, Scp-1 conf 79*, Scp-1 MG ctr -18 and Scp-1 Tm shift -6.
CCCn1nc(NC(=O)COC)c2cc3cc(C)ccc3nc21 was read as SUMO HTRF inh 8, SUMO1-SIM PPI -11, DNMT1 inh 0, LMPTP inh 0, STEP block -1, Scp1 inh 62*, Scp-1 conf -10 and Scp-1 MG ctr -11.
Screening O=S(=O)([O-])CCC[n+]1ccc(Oc2ccccc2)cc1 returned SUMO HTRF inh 4, SUMO1-SIM PPI -3, DNMT1 inh 1, LMPTP inh -2, STEP block 6, Scp1 inh 95*, Scp-1 conf 94*, Scp-1 MG ctr 0 and Scp-1 Tm shift -25.
Oc1ccc(C[C@H]2CN([C@@H](Cc3ccccc3)CN3CCC[C@@H]3CN3C(=S)NC[C@@H]3Cc3ccccc3)C(=S)N2CC2CCCCC2)cc1 was read as SUMO1-SIM PPI 10, DNMT1 inh -8, LMPTP inh 6 and STEP block 8.
`CC(C)(C)OC(=O)NCc1ccc(NC(=O)c2nc[nH]c2C(=O)NCCCCCCNC(=O)c2[nH]cnc2C(=O)Nc2ccc(CNC(=O)OC(C)(C)C)cc2)cc1` gave SUMO1-SIM PPI 7, DNMT1 inh 15, LMPTP inh 8, STEP block 0 and Scp1 inh -5.
COc1ccccc1NC(=O)C1CCN(C(=O)NCc2ccccc2)CC1 was read as SUMO HTRF inh 2, SUMO1-SIM PPI 2, DNMT1 inh 0, LMPTP inh -1, STEP block 2 and Scp1 inh -4.
CSCCC(NS(=O)(=O)c1ccc(Cl)cc1)C(=O)OCc1cccc(Cl)c1 (stereo not drawn) was read as SUMO HTRF inh -20, SUMO1-SIM PPI 4, DNMT1 inh -7, LMPTP inh 3, STEP block -1, Scp1 inh 51*, Scp-1 conf -6 and Scp-1 MG ctr -8.
`CCc1ccccc1NC(=O)CNC(=O)CCc1nc2sc3c(c2c(=O)[nH]1)CCCC3` gave SUMO1-SIM PPI 9, DNMT1 inh 40, LMPTP inh 10, STEP block 7, Scp1 inh 70*, Scp-1 conf 66*, Scp-1 MG ctr -18 and Scp-1 Tm shift -3.
Screening CC(C)OC(=O)c1c(N)n(CCCN2CCOCC2)c2nc3ccccc3nc12 returned SUMO HTRF inh 25, SUMO1-SIM PPI -7, DNMT1 inh -4, LMPTP inh 1, STEP block 0 and Scp1 inh 17.
`Cc1cc(C)n2nc(SCC(=O)N(C)c3c(N)n(Cc4ccccc4)c(=O)[nH]c3=O)nc2n1` gave SUMO HTRF inh 9, SUMO1-SIM PPI 2, DNMT1 inh 4, LMPTP inh -1 and STEP block 0.
CCn1c(CC(=O)Nc2ccccc2Cl)nnc1SCC(=O)NC1CCCC1 was read as SUMO HTRF inh 11, SUMO1-SIM PPI -2, DNMT1 inh 1, LMPTP inh 0, STEP block -1 and Scp1 inh 1.
CCOC(=O)c1cccc(NC(=O)Cn2cc3c(n2)CCC(C)C3)c1 (stereo not drawn) was read as SUMO HTRF inh -9, SUMO1-SIM PPI 6, DNMT1 inh 1, LMPTP inh 0, STEP block 3, Scp1 inh 68*, Scp-1 conf -1 and Scp-1 MG ctr -10.
`COC(=O)[C@H]1C[C@H](O)CN1S(=O)(=O)c1ccc(Br)cc1F` gave SUMO1-SIM PPI 3, DNMT1 inh 7, LMPTP inh -1, STEP block -3, Scp1 inh 53*, Scp-1 conf -15 and Scp-1 MG ctr -16.
COc1cccc(-c2cc(C(F)(F)F)nc(-n3cc(C)cn3)n2)c1 was read as SUMO HTRF inh 19, SUMO1-SIM PPI 2, DNMT1 inh -1, LMPTP inh 1, STEP block 1, Scp1 inh 55*, Scp-1 conf -15 and Scp-1 MG ctr -17.
CCOC(=O)c1cc(-c2ccc(OC)cc2)nn1-c1ccccc1C(=O)O was read as SUMO HTRF inh 13, SUMO1-SIM PPI 69*, DNMT1 inh 28, LMPTP inh 11, STEP block 25, Scp1 inh 61*, Scp-1 conf 42*, Scp-1 MG ctr -8 and Scp-1 Tm shift -6.
`CN(CC(=O)Nc1ccc(F)cc1)C(=O)c1ccc(OCc2cn3ccccc3n2)cc1` gave SUMO1-SIM PPI 2, DNMT1 inh 5, LMPTP inh 2, STEP block -2 and Scp1 inh -10.
